# Assay results from ChEMBL document CHEMBL3784993, “Synthesis and anticancer activity of some 5-fluoro-2'-deoxyuridine phosphoramidates” (Bioorg Med Chem, 2016).
# System: HeLa
# Experiment: Cytotoxicity against human HeLa cells after 72 hrs in presence of human recombinant cytochrome P450 isoform mixture by SRB assay
# Format: functional, cell-based
# Settings: not given
row,SMILES,IC50 [µM]
1,CCCCNP(=O)(OC[C@H]1O[C@@H](n2cc(F)c(=O)[nH]c2=O)C[C@@H]1OC(=O)OC(C)(C)C)Oc1ccc(Cl)cc1 (stereo not given in full),71.4
2,[N-]=[N+]=NCCCNP(=O)(OC[C@H]1O[C@@H](n2cc(F)c(=O)[nH]c2=O)C[C@@H]1O)Oc1ccc(Cl)cc1 (stereo not given in full),13.5

# System: MCF7
# Experiment: Cytotoxicity against human MCF7cells after 72 hrs by SRB assay
# Format: functional, cell-based
# Settings: MCF7, 72 h
row,SMILES,IC50 [µM]
1,CCNP(=O)(OC[C@H]1O[C@@H](n2cc(F)c(=O)[nH]c2=O)C[C@@H]1O)Oc1ccc(Cl)cc1 (stereo not given in full),19.4
2,CNP(=O)(OC[C@H]1O[C@@H](n2cc(F)c(=O)[nH]c2=O)C[C@@H]1O)Oc1ccc(Cl)cc1 (stereo not given in full),4.44
3,COC(=O)[C@H](C)NP(=O)(OC[C@H]1O[C@@H](n2cc(F)c(=O)[nH]c2=O)C[C@@H]1OC(=O)OC(C)(C)C)Oc1ccc(Cl)cc1 (stereo not given in full),2.56
4,C#CCNP(=O)(OC[C@H]1O[C@@H](n2cc(F)c(=O)[nH]c2=O)C[C@@H]1OC(=O)OC(C)(C)C)Oc1ccc(Cl)cc1 (stereo not given in full),4.71
5,Oc1ccc(Cl)cc1 [PARACHLOROPHENOL],1880
6,CCCCNP(=O)(OC[C@H]1O[C@@H](n2cc(F)c(=O)[nH]c2=O)C[C@@H]1OC(=O)OC(C)(C)C)Oc1ccc(Cl)cc1 (stereo not given in full),80.1
7,[N-]=[N+]=NCCCNP(=O)(OC[C@H]1O[C@@H](n2cc(F)c(=O)[nH]c2=O)C[C@@H]1O)Oc1ccc(Cl)cc1 (stereo not given in full),27

# System: 143B
# Experiment: Cytotoxicity against human thymidine kinase deficient 143B cells after 72 hrs by SRB assay
# Format: functional, cell-based
# Settings: not given
# Summary of the method: (§1)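 SRB protein-stain assay. Cells were seeded at about 10,000 per well and grown 24 h to a partial monolayer. They were then exposed for 72 h at 37 °C (5% CO2, 90% RH) to six concentrations: 0.1, 0.2, 1, 2, 10 and 20 µM. Final DMSO was ≤0.1%. Cells were TCA-fixed and stained with 0.4% SRB, and OD was read at 490 nm. Survival was expressed versus untreated cells. Cytarabine served as internal standard, with three experiments.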
row,SMILES,IC50 [µM]
1,CCNP(=O)(OC[C@H]1O[C@@H](n2cc(F)c(=O)[nH]c2=O)C[C@@H]1O)Oc1ccc(Cl)cc1 (stereo not given in full),16
2,CNP(=O)(OC[C@H]1O[C@@H](n2cc(F)c(=O)[nH]c2=O)C[C@@H]1O)Oc1ccc(Cl)cc1 (stereo not given in full),12.7
3,COC(=O)[C@H](C)NP(=O)(OC[C@H]1O[C@@H](n2cc(F)c(=O)[nH]c2=O)C[C@@H]1OC(=O)OC(C)(C)C)Oc1ccc(Cl)cc1 (stereo not given in full),3.07
4,C#CCNP(=O)(OC[C@H]1O[C@@H](n2cc(F)c(=O)[nH]c2=O)C[C@@H]1OC(=O)OC(C)(C)C)Oc1ccc(Cl)cc1 (stereo not given in full),3.62

# System: KB
# Experiment: Cytotoxicity against human KB cells after 72 hrs by SRB assay
# Format: functional, cell-based
# Settings: not given
# Summary of the method: as §1
row,SMILES,IC50 [µM]
1,CCNP(=O)(OC[C@H]1O[C@@H](n2cc(F)c(=O)[nH]c2=O)C[C@@H]1O)Oc1ccc(Cl)cc1 (stereo not given in full),8.21
2,CNP(=O)(OC[C@H]1O[C@@H](n2cc(F)c(=O)[nH]c2=O)C[C@@H]1O)Oc1ccc(Cl)cc1 (stereo not given in full),4.45
3,COC(=O)[C@H](C)NP(=O)(OC[C@H]1O[C@@H](n2cc(F)c(=O)[nH]c2=O)C[C@@H]1OC(=O)OC(C)(C)C)Oc1ccc(Cl)cc1 (stereo not given in full),1.54
4,C#CCNP(=O)(OC[C@H]1O[C@@H](n2cc(F)c(=O)[nH]c2=O)C[C@@H]1OC(=O)OC(C)(C)C)Oc1ccc(Cl)cc1 (stereo not given in full),4.37
5,Oc1ccc(Cl)cc1 [PARACHLOROPHENOL],1450
6,CCCCNP(=O)(OC[C@H]1O[C@@H](n2cc(F)c(=O)[nH]c2=O)C[C@@H]1OC(=O)OC(C)(C)C)Oc1ccc(Cl)cc1 (stereo not given in full),66.4
7,[N-]=[N+]=NCCCNP(=O)(OC[C@H]1O[C@@H](n2cc(F)c(=O)[nH]c2=O)C[C@@H]1O)Oc1ccc(Cl)cc1 (stereo not given in full),22.6

# System: not listed separately
# Experiment: Cytotoxicity against HDF cells after 72 hrs by SRB assay
# Format: cell-based
# Settings: Homo sapiens
row,SMILES,IC50 [µM]
1,CCNP(=O)(OC[C@H]1O[C@@H](n2cc(F)c(=O)[nH]c2=O)C[C@@H]1O)Oc1ccc(Cl)cc1 (stereo not given in full),16.3
2,CNP(=O)(OC[C@H]1O[C@@H](n2cc(F)c(=O)[nH]c2=O)C[C@@H]1O)Oc1ccc(Cl)cc1 (stereo not given in full),11.8
3,COC(=O)[C@H](C)NP(=O)(OC[C@H]1O[C@@H](n2cc(F)c(=O)[nH]c2=O)C[C@@H]1OC(=O)OC(C)(C)C)Oc1ccc(Cl)cc1 (stereo not given in full),6.21
4,C#CCNP(=O)(OC[C@H]1O[C@@H](n2cc(F)c(=O)[nH]c2=O)C[C@@H]1OC(=O)OC(C)(C)C)Oc1ccc(Cl)cc1 (stereo not given in full),7.21
5,Oc1ccc(Cl)cc1 [PARACHLOROPHENOL],1850
6,CCCCNP(=O)(OC[C@H]1O[C@@H](n2cc(F)c(=O)[nH]c2=O)C[C@@H]1OC(=O)OC(C)(C)C)Oc1ccc(Cl)cc1 (stereo not given in full),87
7,[N-]=[N+]=NCCCNP(=O)(OC[C@H]1O[C@@H](n2cc(F)c(=O)[nH]c2=O)C[C@@H]1O)Oc1ccc(Cl)cc1 (stereo not given in full),41

# System: HeLa
# Experiment: Cytotoxicity against human HeLa cells after 72 hrs by SRB assay
# Format: functional, cell-based
# Settings: not given
# Summary of the method: as §1
row,SMILES,IC50 [µM]
1,CCNP(=O)(OC[C@H]1O[C@@H](n2cc(F)c(=O)[nH]c2=O)C[C@@H]1O)Oc1ccc(Cl)cc1 (stereo not given in full),8.19
2,CNP(=O)(OC[C@H]1O[C@@H](n2cc(F)c(=O)[nH]c2=O)C[C@@H]1O)Oc1ccc(Cl)cc1 (stereo not given in full),5.78
3,COC(=O)[C@H](C)NP(=O)(OC[C@H]1O[C@@H](n2cc(F)c(=O)[nH]c2=O)C[C@@H]1OC(=O)OC(C)(C)C)Oc1ccc(Cl)cc1 (stereo not given in full),1.65
4,C#CCNP(=O)(OC[C@H]1O[C@@H](n2cc(F)c(=O)[nH]c2=O)C[C@@H]1OC(=O)OC(C)(C)C)Oc1ccc(Cl)cc1 (stereo not given in full),4.36
5,Oc1ccc(Cl)cc1 [PARACHLOROPHENOL],1680
6,CCCCNP(=O)(OC[C@H]1O[C@@H](n2cc(F)c(=O)[nH]c2=O)C[C@@H]1OC(=O)OC(C)(C)C)Oc1ccc(Cl)cc1 (stereo not given in full),76
7,[N-]=[N+]=NCCCNP(=O)(OC[C@H]1O[C@@H](n2cc(F)c(=O)[nH]c2=O)C[C@@H]1O)Oc1ccc(Cl)cc1 (stereo not given in full),22.2

# System: MCF7
# Experiment: Selectivity index, ratio of IC50 for HDF cells to IC50 for human MCF7 cells
# Format: functional
# Settings: not given
# Summary of the method: (§2)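 SI is calculated as the IC50 in normal human dermal fibroblasts (HDF) divided by the IC50 in the respective cancer line. Both values come from 72 h SRB assays. SD is from three independent experiments.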
row,SMILES,Ratio IC50
1,CNP(=O)(OC[C@H]1O[C@@H](n2cc(F)c(=O)[nH]c2=O)C[C@@H]1O)Oc1ccc(Cl)cc1 (stereo not given in full),2.66
2,COC(=O)[C@H](C)NP(=O)(OC[C@H]1O[C@@H](n2cc(F)c(=O)[nH]c2=O)C[C@@H]1OC(=O)OC(C)(C)C)Oc1ccc(Cl)cc1 (stereo not given in full),2.39
3,C#CCNP(=O)(OC[C@H]1O[C@@H](n2cc(F)c(=O)[nH]c2=O)C[C@@H]1OC(=O)OC(C)(C)C)Oc1ccc(Cl)cc1 (stereo not given in full),1.53

# System: HeLa
# Experiment: Selectivity index, ratio of IC50 for HDF cells to IC50 for human HeLa cells
# Format: functional
# Settings: not given
# Summary of the method: as §2
row,SMILES,Ratio IC50
1,CNP(=O)(OC[C@H]1O[C@@H](n2cc(F)c(=O)[nH]c2=O)C[C@@H]1O)Oc1ccc(Cl)cc1 (stereo not given in full),2.05
2,COC(=O)[C@H](C)NP(=O)(OC[C@H]1O[C@@H](n2cc(F)c(=O)[nH]c2=O)C[C@@H]1OC(=O)OC(C)(C)C)Oc1ccc(Cl)cc1 (stereo not given in full),3.76
3,C#CCNP(=O)(OC[C@H]1O[C@@H](n2cc(F)c(=O)[nH]c2=O)C[C@@H]1OC(=O)OC(C)(C)C)Oc1ccc(Cl)cc1 (stereo not given in full),1.65

# System: 143B
# Experiment: Cytotoxicity against human 143B cells after 72 hrs by SRB assay
# Format: functional, cell-based
# Settings: not given
# Summary of the method: as §1
row,SMILES,IC50 [µM]
1,CCNP(=O)(OC[C@H]1O[C@@H](n2cc(F)c(=O)[nH]c2=O)C[C@@H]1O)Oc1ccc(Cl)cc1 (stereo not given in full),2.41
2,CNP(=O)(OC[C@H]1O[C@@H](n2cc(F)c(=O)[nH]c2=O)C[C@@H]1O)Oc1ccc(Cl)cc1 (stereo not given in full),2.12
3,COC(=O)[C@H](C)NP(=O)(OC[C@H]1O[C@@H](n2cc(F)c(=O)[nH]c2=O)C[C@@H]1OC(=O)OC(C)(C)C)Oc1ccc(Cl)cc1 (stereo not given in full),1.51
4,C#CCNP(=O)(OC[C@H]1O[C@@H](n2cc(F)c(=O)[nH]c2=O)C[C@@H]1OC(=O)OC(C)(C)C)Oc1ccc(Cl)cc1 (stereo not given in full),3.02

# System: not listed separately
# Experiment: Selectivity index, ratio of IC50 for HDF cells to IC50 for human KB cells
# Format: functional
# Settings: not given
# Summary of the method: as §2
row,SMILES,Ratio IC50
1,CNP(=O)(OC[C@H]1O[C@@H](n2cc(F)c(=O)[nH]c2=O)C[C@@H]1O)Oc1ccc(Cl)cc1 (stereo not given in full),2.66
2,COC(=O)[C@H](C)NP(=O)(OC[C@H]1O[C@@H](n2cc(F)c(=O)[nH]c2=O)C[C@@H]1OC(=O)OC(C)(C)C)Oc1ccc(Cl)cc1 (stereo not given in full),4.03
3,C#CCNP(=O)(OC[C@H]1O[C@@H](n2cc(F)c(=O)[nH]c2=O)C[C@@H]1OC(=O)OC(C)(C)C)Oc1ccc(Cl)cc1 (stereo not given in full),1.65

# System: HepG2
# Experiment: Cytotoxicity against human HepG2 cells after 72 hrs by SRB assay
# Format: functional, cell-based
# Settings: HepG2, 72 h
row,SMILES,IC50 [µM]
1,CCNP(=O)(OC[C@H]1O[C@@H](n2cc(F)c(=O)[nH]c2=O)C[C@@H]1O)Oc1ccc(Cl)cc1 (stereo not given in full),5.39
2,CNP(=O)(OC[C@H]1O[C@@H](n2cc(F)c(=O)[nH]c2=O)C[C@@H]1O)Oc1ccc(Cl)cc1 (stereo not given in full),9.34
3,COC(=O)[C@H](C)NP(=O)(OC[C@H]1O[C@@H](n2cc(F)c(=O)[nH]c2=O)C[C@@H]1OC(=O)OC(C)(C)C)Oc1ccc(Cl)cc1 (stereo not given in full),3.47
4,C#CCNP(=O)(OC[C@H]1O[C@@H](n2cc(F)c(=O)[nH]c2=O)C[C@@H]1OC(=O)OC(C)(C)C)Oc1ccc(Cl)cc1 (stereo not given in full),3.66
5,Oc1ccc(Cl)cc1 [PARACHLOROPHENOL],1700
6,CCCCNP(=O)(OC[C@H]1O[C@@H](n2cc(F)c(=O)[nH]c2=O)C[C@@H]1OC(=O)OC(C)(C)C)Oc1ccc(Cl)cc1 (stereo not given in full),64.2
7,[N-]=[N+]=NCCCNP(=O)(OC[C@H]1O[C@@H](n2cc(F)c(=O)[nH]c2=O)C[C@@H]1O)Oc1ccc(Cl)cc1 (stereo not given in full),22.6

# System: HepG2
# Experiment: Selectivity index, ratio of IC50 for HDF cells to IC50 for human HepG2 cells
# Format: functional
# Settings: not given
# Summary of the method: as §2
row,SMILES,Ratio IC50
1,CNP(=O)(OC[C@H]1O[C@@H](n2cc(F)c(=O)[nH]c2=O)C[C@@H]1O)Oc1ccc(Cl)cc1 (stereo not given in full),1.27
2,COC(=O)[C@H](C)NP(=O)(OC[C@H]1O[C@@H](n2cc(F)c(=O)[nH]c2=O)C[C@@H]1OC(=O)OC(C)(C)C)Oc1ccc(Cl)cc1 (stereo not given in full),1.66
3,C#CCNP(=O)(OC[C@H]1O[C@@H](n2cc(F)c(=O)[nH]c2=O)C[C@@H]1OC(=O)OC(C)(C)C)Oc1ccc(Cl)cc1 (stereo not given in full),1.97

# System: 143B
# Experiment: Selectivity index, ratio of IC50 for HDF cells to IC50 for human 143B cells
# Format: functional
# Settings: not given
# Summary of the method: as §2
row,SMILES,Ratio IC50
1,CNP(=O)(OC[C@H]1O[C@@H](n2cc(F)c(=O)[nH]c2=O)C[C@@H]1O)Oc1ccc(Cl)cc1 (stereo not given in full),5.58
2,COC(=O)[C@H](C)NP(=O)(OC[C@H]1O[C@@H](n2cc(F)c(=O)[nH]c2=O)C[C@@H]1OC(=O)OC(C)(C)C)Oc1ccc(Cl)cc1 (stereo not given in full),4.11
3,C#CCNP(=O)(OC[C@H]1O[C@@H](n2cc(F)c(=O)[nH]c2=O)C[C@@H]1OC(=O)OC(C)(C)C)Oc1ccc(Cl)cc1 (stereo not given in full),2.39
